Assay results taken from ChEMBL document CHEMBL4028899, “Tyrocidine A Analogues Bearing the Planar d-Phe-2-Abz Turn Motif: How Conformation Impacts Bioactivity” (J Med Chem, 2017).
Converted amounts (≈) assume the structure as drawn. The source made the active and inactive calls. The calls are words filed in the database; no cut-off is given here. Square brackets hold non-standard residues; d marks the D form. Peptide text beside a SMILES is read from it. Orn = NCCC[C@H](N)C(=O)O; 2Abz = Nc1ccccc1C(=O)O

Columns and labels:
[1] = test system: Pseudomonas aeruginosa; assay: Antibacterial activity against Pseudomonas aeruginosa assessed as induction of total membrane lysis at 4 times MIC after 1 hr by uranyl acetate/lead citrate staining-based transmission electron microscopic method; type: functional
In short: (§1)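 Overnight cultures in non-cation-adjusted MHB were diluted to OD 0.4. 1 mL aliquots were incubated 1 h at 37 °C with compound at 4 x MIC or without compound (control). Cells were washed in Tris buffer (pH 7.4) and fixed in 4% glutaraldehyde for 2 h at room temperature. They were post-fixed in 1% osmium tetroxide, ethanol/acetone dehydrated, epoxy embedded (60 °C, 48 h), ultrathin sectioned and imaged by TEM.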

[2] = test system: Escherichia coli; assay: Antibacterial activity against Escherichia coli after 18 hrs; type: functional
In short: (§2)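 Broth microdilution in non-cation-adjusted MHB. Overnight 37 °C cultures adjusted to OD 0.1, then diluted 1:100. Two-fold compound dilutions were prepared in the plate before inoculation, with growth and sterility controls. Plates were incubated 18 h at 37 °C and read at OD600. MIC was the lowest concentration with no growth, from three concordant experiments each with three internal replicates.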

[3] = test system: Pseudomonas aeruginosa; assay: Antibacterial activity against Pseudomonas aeruginosa after 18 hrs; type: functional; in short: as §2
[4] = test system: Staphylococcus aureus; assay: Antibacterial activity against Staphylococcus aureus after 18 hrs; type: functional; in short: as §2
[5] = test system: Staphylococcus aureus; assay: Antibacterial activity against Staphylococcus aureus assessed as induction of cell membrane rupture at 4 times MIC after 1 hr by uranyl acetate/lead citrate staining-based transmission electron microscopic method; type: functional; in short: as §1
[6] = test system: Staphylococcus aureus; assay: Antibacterial activity against Staphylococcus aureus assessed as induction of cell wall rupture at 4 times MIC after 1 hr by uranyl acetate/lead citrate staining-based transmission electron microscopic method; type: functional; in short: as §1
[7] = test system: Staphylococcus aureus; assay: Antibacterial activity against Staphylococcus aureus assessed as decrease in intracellular density at 4 times MIC after 1 hr by uranyl acetate/lead citrate staining-based transmission electron microscopic method; type: functional, cell-based; in short: as §1
[8] = test system: Pseudomonas aeruginosa; assay: Antibacterial activity against Pseudomonas aeruginosa assessed as induction of cell blebbing at 4 times MIC after 1 hr by uranyl acetate/lead citrate staining-based transmission electron microscopic method; type: functional; in short: as §1
[9] = test system: Candida albicans; assay: Antifungal activity against Candida albicans after 48 hrs; type: functional
In short: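 A single C. albicans colony was taken into RPMI, adjusted to OD 0.1 and diluted 1:100. Two-fold compound dilutions were set up as for the bacterial microdilution and incubated 48 h. MIC was scored visually from colonies on the well bottoms as the lowest concentration with no growth, from three concordant experiments each with three internal replicates.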

[10] = test system: Candida albicans; assay: Antifungal activity against Candida albicans after 48 hrs in presence of 0.39 uM amphotericin B; type: functional
In short: (§3)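 C. albicans in RPMI (OD 0.1, diluted 1:100) was tested by two-fold compound dilution with 48 h incubation. The medium was supplemented with amphotericin B at 0.78 or 1.56 µM, giving a final 0.39 or 0.78 µM per well. MIC was read visually as no colony growth, from three concordant experiments each with three internal replicates.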

[11] = test system: Candida albicans; assay: Antifungal activity against Candida albicans after 48 hrs in presence of 0.78 uM amphotericin B; type: functional; in short: as §3
[12] = test system: Pseudomonas aeruginosa; assay: Antibacterial activity against Pseudomonas aeruginosa assessed as induction of cell membrane rupture at 4 times MIC after 1 hr by uranyl acetate/lead citrate staining-based transmission electron microscopic method; type: functional; in short: as §1
[13] = Solubility of the compound in water; type: physicochemical; conditions: buffer

SMILES	Activity [1]	MIC [2]	MIC [3]	MIC [4]	Activity [5]	Activity [6]	Activity [7]	Activity [8]	MIC [9]	MIC [10]	MIC [11]	Activity [12]	solubility [13]
CC(C)C[C@@H]1NC(=O)[C@H](CCCN)NC(=O)[C@H](C(C)C)NC(=O)[C@H](Cc2ccc(O)cc2)NC(=O)[C@H](CCCCN)NC(=O)[C@H](CC(N)=O)NC(=O)[C@@H](Cc2ccccc2)NC(=O)[C@H](Cc2ccccc2)NC(=O)c2ccccc2NC(=O)[C@@H](Cc2ccccc2)NC1=O (cyclo([2Abz]F[dF]NKYV[Orn]L[dF]))	Active	12.5 µM (≈ 16.2 µg/mL)	25 µM (≈ 32.3 µg/mL)	1.56 µM (≈ 2.02 µg/mL)	Active	Active	Active	Active	12.5 µM (≈ 16.2 µg/mL)	0.78 µM	0.39 µM	–	–
CC(C)C[C@@H]1NC(=O)[C@H](CCCN)NC(=O)[C@H](C(C)C)NC(=O)[C@H](Cc2ccc(O)cc2)NC(=O)[C@H](CCC(N)=O)NC(=O)[C@H](CC(N)=O)NC(=O)[C@@H](Cc2ccccc2)NC(=O)[C@H](Cc2ccccc2)NC(=O)[C@@H]2CCCN2C(=O)[C@@H](Cc2ccccc2)NC1=O [TYROCIDINE A] (cyclo(F[dF]NQYV[Orn]L[dF]P))	–	25 µM (≈ 31.8 µg/mL)	100 µM (≈ 127 µg/mL)	1.56 µM (≈ 1.98 µg/mL)	Active	Active	Active	–	3.12 µM (≈ 3.97 µg/mL)	0.78 µM	0.39 µM	inactive	–
CC(C)C[C@@H]1NC(=O)[C@H](CCCN)NC(=O)[C@H](C(C)C)NC(=O)[C@H](Cc2ccc(O)cc2)NC(=O)[C@H](CCC(N)=O)NC(=O)[C@H](CC(N)=O)NC(=O)[C@@H](Cc2ccccc2)NC(=O)[C@H](Cc2ccccc2)NC(=O)c2ccccc2NC(=O)[C@@H](Cc2ccccc2)NC1=O (cyclo([2Abz]F[dF]NQYV[Orn]L[dF]))	–	50 µM (≈ 64.6 µg/mL)	100 µM (≈ 129 µg/mL)	6.25 µM (≈ 8.08 µg/mL)	–	–	–	–	–	–	–	–	Insoluble
C[C@@H]1[C@H](O)[C@@H](C)/C=C/C=C/C=C/C=C/C=C/C=C/C=C/[C@H](O[C@@H]2O[C@H](C)[C@@H](O)[C@H](N)[C@@H]2O)C[C@@H]2O[C@](O)(C[C@@H](O)C[C@@H](O)[C@H](O)CC[C@@H](O)C[C@@H](O)CC(=O)O[C@H]1C)C[C@H](O)[C@H]2C(=O)O [AMPHOTERICIN B]	–	–	–	–	–	–	–	–	1.56 µM (≈ 1.44 µg/mL)	–	–	–	–
